Consider seven compounds from article PMC8829947 (ACS Omega, 2022).

Converted amounts (≈) assume the structure as drawn. Like-named read-outs stand apart in the source and are kept apart here.

Data set [1] deals with IMP-7. Briefly: In vitro enzyme inhibition assay, purified recombinant IMP-7. The format is biochemical. The settings on record: read-out: IC50 IMP-7 - Zn; Zn2+-depleted (Chelex-100-treated) buffer. In a few lines:
(§1)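 Purified recombinant enzyme at 4 nM was preincubated 5–10 min at RT with varying inhibitor concentrations. Buffer was 50 mM HEPES pH 7.5, 0.2% DMSO, 1% PEG 4000, with either 10 μM ZnSO4 or no zinc (Chelex-100-treated, 2 h, filtered). Reactions were started with nitrocefin (30 μM final, A490) or meropenem (50 μM final, A300) and followed 60 s. IC50 came from the linear portion of progress curves. Duplicates.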

Data set [2] relates to A. baumannii ATCC 17978::pROTO2 (NDM-1). Briefly: Meropenem rescue and MIC, antimicrobial susceptibility test. The note with it: rescue concentration at meropenem 2 μg/mL. The data set is classed as cell-based, Acinetobacter baumannii.
Data set [3] concerns the target NDM-1 (Klebsiella pneumoniae, UniProt C7C422). Briefly: In vitro enzyme inhibition assay, purified recombinant NDM-1. The data set is classed as biochemical. In a few lines: as §1
Data set [4] has as its system K. pneumoniae ATCC 33495::pGDP2 (NDM-1). The data set can be described thus: Meropenem rescue and MIC, antimicrobial susceptibility test. The data set is classed as cell-based, Klebsiella pneumoniae. The note with it: for RC in MHB, K. pneumoniae ATCC 33495::pGDP2 (NDM-1): rescue concentration at meropenem 2 μg/mL; for MIC: Klebsiella pneumoniae.
Data set [5] relates to E. coli expressing blaNDM-1. The data set can be described thus: Meropenem rescue concentration, antimicrobial susceptibility test. The format is cell-based, Escherichia coli. The settings on record: rescue concentration at meropenem 2 μg/mL, MHB. The method, boiled down: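 Checkerboard broth microdilution in Mueller–Hinton broth against E. coli carrying the plasmid-borne MBL gene. Meropenem used five 2-fold dilutions and the test compound six 2-fold dilutions, within 0.5–64 μg/mL; the test compound was dissolved in water or 50% methanol. Inoculum was adjusted to OD625 0.08–0.10, then diluted 200-fold. Incubation was 20 h static at 37 °C, read at OD600. RC is the compound concentration restoring susceptibility at meropenem 2 μg/mL. ≥2 replicates.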

The target in data set [6] is VIM-2 (Escherichia coli, UniProt Q5U7L7). The data set can be described thus: In vitro enzyme inhibition assay, purified recombinant VIM-2. The data set is classed as biochemical. The method, boiled down: as §1
The nature of data set [7]: Zn2+ affinity by competition with colorimetric PAR assay. The format is binding. The settings on record: for Kd: read-out: Kd,Zn2, PAR 100 μM, ZnSO4 10 μM, pH 7.5, 3 h at 25 °C. In a few lines: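 The test compound was titrated into Chelex-100-treated 20 mM HEPES, 100 mM NaCl, pH 7.5, containing PAR 100 μM and ZnSO4 10 μM, then incubated 3 h at 25 °C. Zn2+ displacement from PAR was read as the fall in absorbance at 492 nm. Kd was estimated from the known PAR stability constant at pH 7.4.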

Data set [8] relates to E. coli BW25113 (WT). Briefly: Cell penetration / intracellular accumulation assay. The note with it: 50 μM, wild-type E. coli. The data set is classed as cell-based, Escherichia coli. In a few lines:
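E. coli BW25113 (wild type) cells were incubated with the test compound at 50 μM (reference chelator at 50 or 100 μM) for 10 min at 37 °C. Cells were spun through ice-cold silicone oil (12,000g, 2 min), resuspended in water and lysed by three freeze–thaw cycles. The debris pellet was extracted with MeOH. Pooled extracts were quantified by UPLC–Q-TOF targeted MS/MS against a calibration curve. Biological and technical triplicates.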

Data set [9] concerns E. coli. Briefly: MIC of single agent, antimicrobial susceptibility test. The data set is classed as cell-based. The note with it: Escherichia coli.
[10] abbreviates: IC50 NDM-1 + Zn, Zn2+-supplemented (10 μM) buffer.
The mark [11] stands for this setting: IC50 NDM-1 - Zn, Zn2+-depleted (Chelex-100-treated) buffer.

NDM-1, sequence (C7C422 29-270, looked up, species assumed): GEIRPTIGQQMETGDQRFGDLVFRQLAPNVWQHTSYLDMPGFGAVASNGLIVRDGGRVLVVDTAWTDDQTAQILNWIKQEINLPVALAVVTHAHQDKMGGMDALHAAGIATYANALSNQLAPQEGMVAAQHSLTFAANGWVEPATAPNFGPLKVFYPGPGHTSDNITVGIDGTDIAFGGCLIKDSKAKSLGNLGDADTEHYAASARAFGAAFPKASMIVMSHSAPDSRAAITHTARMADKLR

`N[C@@H](CN[C@@H](CN[C@@H](CC(=O)O)C(=O)O)C(=O)O)CSc1ccccc1` [Compound 4]: the IC50 in data set [1] was found to be 32 ± 3.1 µM; in data set [3] (setting [10]), 12.5 ± 0.8 µM; in data set [3] (setting [11]) it was 150 ± 16 µM; in [6], 246 ± 23 µM. Besides, in data set [2], the “RC in MHB, A. baumannii ATCC 17978::pROTO2 (NDM-1)” value came to 8 μg/mL. Also, in data set [4], the “RC in MHB, K. pneumoniae ATCC 33495::pGDP2 (NDM-1)” value worked out at 8 μg/mL. For the same compound, the “RC in MHB, NDM-1” value in data set [5] is 8 µg/mL. The Kd in data set [7] was found to be 0.0004 ± 7e-05 µM. Also, the “intracellular accumulation increase relative to AMA” value in data set [8] was found to be 1.5 fold.

As for `N[C@@H](CN[C@@H](CN[C@@H](CC(=O)O)C(=O)O)C(=O)O)CSc1ccc(O)cc1` [Compound 6, ((S)-2-(((S)-2-Amino-3-((4-hydroxyphenyl)thio)propyl)amino)-2-carboxyethyl)-L-aspartic Acid], the IC50 in [1] is > 500 µM; in [3] (setting [10]) it was 54 ± 4.1 µM; in [3] (setting [11]) it was > 500 µM; in data set [6] it was 183 ± 10 µM. Besides, the “RC in MHB, A. baumannii ATCC 17978::pROTO2 (NDM-1)” value in data set [2] is on record as 8 μg/mL. Moreover, in data set [4], the “RC in MHB, K. pneumoniae ATCC 33495::pGDP2 (NDM-1)” value is reported as 16 μg/mL. Further, the “RC in MHB, NDM-1” value in data set [5] came out at 8 µg/mL. Also, the Kd in data set [7] came to 0.0078 ± 0.0034 µM. Besides, the “intracellular accumulation increase relative to AMA” value in data set [8] was determined as 4.5 fold.

For `N[C@@H](CN[C@@H](CN[C@@H](Cc1c[nH]cn1)C(=O)O)C(=O)O)C(=O)O` [Compound 10, (S)-2-Amino-3-(((S)-1-carboxy-2-(((S)-1-carboxy-2-(1H-imidazol-4-yl)ethyl)amino)ethyl)amino)propanoic Acid], the IC50 in data set [1] is > 500 µM; in [3] (setting [10]), 21.7 ± 3.9 µM; in [3] (setting [11]), 173 ± 3.9 µM; in data set [6], 136 ± 5 µM. In addition, the “RC in MHB, A. baumannii ATCC 17978::pROTO2 (NDM-1)” value in [2] is recorded as 4–8 μg/mL. In data set [4], the “RC in MHB, K. pneumoniae ATCC 33495::pGDP2 (NDM-1)” value was found to be 8 μg/mL. In data set [5], the “RC in MHB, NDM-1” value was determined as 8 µg/mL. In addition, the “Zn2+ affinity (in words)” value in data set [7] (outside the detection range of the assay, estimated) was “subpicomolar or lower”.

In the case of `NC(=O)C[C@H](NC[C@H](NC[C@H](N)C(=O)O)C(=O)O)C(=O)O` [Compound 16, ((S)-2-(((S)-2-Amino-2-carboxyethyl)amino)-2-carboxyethyl)-L-asparagine], the “RC in MHB, A. baumannii ATCC 17978::pROTO2 (NDM-1)” value in [2] is reported as 16 μg/mL. Moreover, the IC50 in data set [3] (setting [10]) was 18.3 ± 0.7 µM; in [3] (setting [11]), > 1000 µM. In [4], the “RC in MHB, K. pneumoniae ATCC 33495::pGDP2 (NDM-1)” value is given as 32 μg/mL. The “RC in MHB, NDM-1” value in data set [5] came to 16 µg/mL. Moreover, the Kd in [7] amounted to 0.001 ± 0.0001 µM.

As for `CC(C)(S)C(NC[C@H](NC[C@H](N)C(=O)O)C(=O)O)C(=O)O` (stereo in doubt) [Compound 15, (S)-2-(((S)-2-(((S)-2-Amino-2-carboxyethyl)amino)-2-carboxyethyl)amino)-3-mercapto-3-methylbutanoic Acid], the IC50 was > 500 µM in data set [1], 56.1 ± 2.5 µM in data set [3] (setting [10]), 98.6 ± 4 µM in data set [3] (setting [11]) and 361 ± 29 µM in data set [6]. Also, the MIC in data set [4] (ATCC33495, read-out: MIC of compound (Table 3 footnote c)) was 16 to 32 µg/mL; in data set [9] (read-out: MIC (antimicrobial activity)), 64 µg/mL. For the same compound, the “RC in MHB, NDM-1” value in [5] was 32 µg/mL. Moreover, the Kd in data set [7] was 0.0023 ± 0.0004 µM.

On to `N[C@@H](CN[C@@H](CN[C@@H](Cc1ccc(O)cc1)C(=O)O)C(=O)O)C(=O)O` [Compound 20, (S)-2-Amino-3-(((S)-1-carboxy-2-(((S)-1-carboxy-2-(4-hydroxyphenyl)ethyl)amino)ethyl)amino)propanoic Acid], for which, in [2], the “RC in MHB, A. baumannii ATCC 17978::pROTO2 (NDM-1)” value stood at 32 μg/mL. The IC50 was 38 ± 1.8 µM in data set [3] (setting [10]) and 172 ± 1.5 µM in data set [3] (setting [11]). Further, the “RC in MHB, K. pneumoniae ATCC 33495::pGDP2 (NDM-1)” value in data set [4] turned out to be 64 μg/mL. Moreover, the “RC in MHB, NDM-1” value in data set [5] was 16 µg/mL. For the same compound, in data set [7], the Kd was determined as 0.00064 ± 0.00017 µM.

For the compound `C[C@@H](O)[C@H]1C(=O)N2C(C(=O)O)=C(S[C@@H]3CN[C@H](C(=O)N(C)C)C3)[C@H](C)[C@H]12` [meropenem, reference compound], the MIC in data set [4] (ATCC33495, read-out: Meropenem MIC (Table 3 footnote b)) is 16 to 32 µg/mL (≈ 41.7 to 83.4 µM); in data set [9] (read-out: MIC of meropenem against resistant E. coli) it was 64 µg/mL. In data set [8] (10 min 37 °C), this compound came in with an intracellular accumulation of 43.9 nmol/10^12 CFU.
